PAFAH1B3 FP inh: PAFAH1B3 (human) inhibition; Q15102; recombinant PAFAH1B3, FP-rhodamine probe, fluorescence polarization; inhibition, % at 3.39 µM; 340,000 compounds, 0.28% hits; AID 492972;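 active = inhibition above the screen-wide average of all tested compounds plus 3 SD, cut at about 25% in these data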;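 note: 0% = enzyme with DMSO only and 100% = wells lacking PAFAH1B3 protein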
Target sequence (Q15102 whole entry, looked up): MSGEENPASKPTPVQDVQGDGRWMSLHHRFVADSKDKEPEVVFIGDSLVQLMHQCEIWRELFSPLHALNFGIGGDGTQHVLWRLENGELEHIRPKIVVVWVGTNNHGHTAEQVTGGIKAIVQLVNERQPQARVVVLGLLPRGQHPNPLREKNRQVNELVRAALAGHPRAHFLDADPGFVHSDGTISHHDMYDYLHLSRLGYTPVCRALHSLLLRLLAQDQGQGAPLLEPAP
Apaf-1 inh: inhibitors of human Apaf-1 apoptosome; 330,000 compounds, 0.71% hits; inhibition, % at 20 µM; reconstituted apoptosome caspase-3 activity, DEVD-Rh110 fluorescence; O14727; active = inhibition of at least 40% at 20 µM;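 note: plate controls were DMSO wells for no effect and DEVD-CHO caspase inhibitor wells for full effect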
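detection = Rh110 fluorescence intensity | test system = biochemical Apaf-1 apoptosome reconstitution | also added = cytochrome c and DEVD-Rh110 substrate | schedule = 30 min plus 50 min, RT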
PAFAH1B2 FP inh: PAFAH1B2 (human) inhibition | P68402 | recombinant PAFAH1B2, FP-rhodamine activity probe, fluorescence polarization | inhibition, % at 3.39 µM | 340,000 compounds, 1.2% hits | AID 492953;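 active = inhibition above the mean of all tested compounds plus 3 SD, cut at about 24% in these data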;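 note: 0% = enzyme with DMSO and 100% = wells lacking PAFAH1B2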
Target sequence (P68402 whole entry, looked up): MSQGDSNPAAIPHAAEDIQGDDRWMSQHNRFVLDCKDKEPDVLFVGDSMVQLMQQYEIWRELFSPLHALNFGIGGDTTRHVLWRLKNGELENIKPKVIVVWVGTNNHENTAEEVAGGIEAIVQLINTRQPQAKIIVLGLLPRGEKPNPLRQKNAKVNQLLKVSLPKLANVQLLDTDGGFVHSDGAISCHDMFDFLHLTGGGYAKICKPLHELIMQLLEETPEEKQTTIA
pPAFAH inh: inhibitors of human plasma PAF acetylhydrolase (pPAFAH) | recombinant pPAFAH, FP-rhodamine probe fluorescence polarization | Q13093 | inhibition, % at 3.39 µM | 330,000 compounds, 1.5% hits;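 active = inhibition above the mean inhibition across the screen plus 3 SD, cut at about 25% in these data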;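 note: inhibitors block binding of the rhodamine activity-based probe so polarization drops; 0% = enzyme with DMSO and 100% = wells lacking pPAFAH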
PAFAH2 FP inh: inhibitors of human PAFAH2 | recombinant PAFAH2, FP-rhodamine activity probe, fluorescence polarization | inhibition, % at 3.39 µM | 340,000 compounds, 0.99% hits | AID 492956;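 active = inhibition above the mean over all tested compounds plus 3 SD, cut at about 30% in these data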;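 note: inhibitors block probe labeling of enzyme so polarization drops; 0% = enzyme with DMSO and 100% = wells lacking PAFAH2 protein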
Apaf-1 inh conf2: confirmation of Apaf-1 inhibitors; shares compounds with Apaf-1 inh; reconstituted apoptosome, caspase-3 DEVD-Rh110 fluorescence; inhibition, % at 20 µM; 1,800 compounds, 25% hits; AID 504614;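 active = mean inhibition of at least 40% at 20 µM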;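 note: plate controls were DMSO wells for no effect and DEVD-CHO caspase inhibitor control wells for full effect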
Rh110 quench: Rh110 signal interference in Apaf-1 inhibitor counter-screen; shares compounds with Apaf-1 inh; Rh110 fluorescence interference, quenched caspase reaction; activation (fluorescence interference), % at 20 µM; 1,800 tested, under 10 active;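 active = signal rise of 40% or more at 20 µM, treated as a fluorescence artifact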
Apaf1 inh interf: counter-screen for Apaf-1 inhibitors: fluorescence interference, dose response. shares compounds with Apaf-1 inh. fluorescence interference counterscreen, Apaf-1 assay format. IC50, µM. 460 tested, under 10 active. AID 588538; call rule not given here
An asterisk follows results filed as active; / = not tested or not shown. The list is not random: actives were taken first. Their share in the collection is about 3.1%.

SMILES	PAFAH1B3 FP inh	Apaf-1 inh	PAFAH1B2 FP inh	pPAFAH inh	PAFAH2 FP inh	Apaf-1 inh conf2	Rh110 quench	others
Nc1ncc(Br)cc1N=Cc1ccccc1	-4	62*	-2	10	7	8	-2
O=C(COc1ccc2c(c1)OCO2)Nc1ccccc1F	8	-18	2	8	4	/	/
COc1ccc(NC(=O)CN(C)C(=O)C2CSC3(C)CCC(=O)N23)cc1 (stereo not drawn)	9	43*	5	2	6	34	16
O=C(CSc1n[nH]c(=O)[nH]c1=O)Nc1c(Cl)cc(Cl)cc1Cl	7	-6	0	2	-10	/	/
CN(C)CCCNC(=O)C[C@H]1C[C@H](C(=O)N2CCCCC2)[C@@]2(C)c3[nH]c4cc(-c5ccco5)ccc4c3CCN2C1=O	3	42*	4	0	-4	5	1
CN(C)CCN(C(=O)c1ccc2c(c1)CCCC2)c1nc2cc3c(cc2s1)OCCO3	5	44*	7	-2	1	25	9
O=C(COC(=O)c1ccc(O)cc1O)NC1CCS(=O)(=O)C1 (stereo not drawn)	0	-18	0	1	9	/	/
O=S(=O)(Nc1cccc(-n2cnnn2)c1)c1ccccc1F	-1	3	2	2	-3	/	/
COc1ccc(C2(SCC(N)C(=O)O)c3ccccc3-c3ccccc32)cc1 (stereo not drawn)	-1	/	-6	/	2	/	/
C#CCOCCOCCOCCNc1nc(N2CCN(C(=O)[C@H]([C@@H](C)CC)n3cc(CCCN=C(N)N)nn3)CC2)nc(N2CCN(C(=O)[C@H]([C@@H](C)CC)n3cc(CCCN=C(N)N)nn3)CC2)n1	/	33	/	/	/	/	/
COC(=O)C1=C(C)NC(C)=C(C(=O)OCC2CCCO2)C1c1cccc(Br)c1 (stereo not drawn)	-1	20	1	6	-2	/	/
C=CCSc1nc(=O)n2ccccc2n1	3	-5	1	1	13	/	/
COC(=O)C1=C(C)N(Cc2ccccc2)C(=NCCc2cccnc2)N[C@H]1c1ccc(Br)cc1	-2	51*	-6	-2	-2	11	0
COc1cccc(S(=O)(=O)Nc2ccc(C(=O)N3CCCCCC3)cc2)c1	6	4	7	3	6	/	/
CN(Cc1c(F)cccc1Cl)C(=O)c1ccc(COc2ccccc2)cc1	6	53*	2	10	-7	37	7
CCCCNC(=O)C(C)N(CCN(C)C)C(=O)CCCN1C(=O)NC(c2ccc([N+](=O)[O-])cc2)C(C(=O)OCc2ccccc2)=C1C (stereo not drawn)	4	45*	3	8	-2	14	8
CCOC(=O)c1c(NC(=O)CN2CCN(C(=O)c3ccco3)CC2)sc2c1CCCC2	-8	48*	7	34*	6	8	10
C#CCOCCOCCOCCNc1nc(N2CCN(C(=O)[C@H](CCCN=C(N)N)n3cc(C(N)[C@@H](C)CC)nn3)CC2)nc(N2CCN(C(=O)[C@H](CCCCN)n3cc([C@@H](N)[C@H](C)CC)nn3)CC2)n1 (stereo partly drawn)	2	50*	0	-5	2	5	6
Cn1ncn2c(=O)c3c(nc12)-c1ccccc1CC31CCCC1	3	6	6	5	-8	/	/
CCCCCCc1cc2cc(-c3nnc(-c4ccccc4OC)o3)c(=O)oc2cc1O	-5	62*	-4	12	-1	64*	2	Apaf1 inh interf=>100
Cc1cccc(NC(=S)NCc2ccc3c(c2)cc(C)n3C)c1C	2	66*	1	11	11	16	5
COc1cccc(-c2cc3nc(-c4ccccc4)cc(=O)n3[nH]2)c1	17	13	9	15	12	/	/
Cc1cc(C)c2nc(N(CCCN(C)C)C(=O)c3ccc4c(c3)CCCC4)sc2c1	/	42*	/	2	/	21	12
O=C1NC[C@H](c2ccccc2)OC(=O)[C@H](Cc2ccc(F)cc2)C/C=C\C[C@@H]1CC(=O)N(CCO)Cc1ccccc1	7	25	-4	2	-3	/	/
CCN1CCN(CCNC(=O)c2ccc(/C=C3\Sc4ccccc4N(Cc4ccccc4F)C3=O)cc2)CC1	5	41*	2	25*	0	27	6
SMILES	PAFAH1B3 FP inh	Apaf-1 inh	PAFAH1B2 FP inh	pPAFAH inh	PAFAH2 FP inh	Apaf-1 inh conf2	Rh110 quench	others
C=CCn1c(COc2cccc(C)c2)nnc1SC(C)C(=O)NC1CC1 (stereo not drawn)	-6	41*	-2	0	5	47*	6	Apaf1 inh interf=>100
O=C(COC(=O)c1ccc(Br)o1)NCc1cccs1	6	1	4	12	17	/	/
COc1ccc2c(c1)Cc1sc(NC(=O)c3ccco3)nc1-2	5	85*	5	5	-1	56*	5	Apaf1 inh interf=>100
CCN(CC)CCCn1c2c(c(SCC(=O)Nc3cccc(C)c3C)nc1=O)CCC2	5	0	-5	-2	-2	/	/
COc1cc(C(=O)NCC(=O)N2CCN(S(=O)(=O)c3cc(C)ccc3C)CC2)cc(OC)c1OC	10	1	1	0	4	/	/
COc1cc(OC)c2c(-c3ccccc3)cc(=O)oc2c1C(CCN1CCOCC1)c1ccc2c(c1)OCO2 (stereo not drawn)	6	42*	-1	4	4	9	-2
C[C@@H]1CN([C@@H](C)CO)C(=O)c2cc(NC(=O)Nc3ccc(F)cc3)ccc2O[C@@H]1CN(C)Cc1ccc(Oc2ccccc2)cc1	-22	42*	-7	-5	-10	11	10
CC(=O)Nc1sc(N)nc1-c1ccccc1	-7	5	-4	2	0	/	/
N#Cc1c(NCCO)nc(NCc2ccccc2)c2c1CCN(Cc1ccccc1)C2	/	60*	/	10	/	25	12
Cc1cc(C)c(S(=O)(=O)NCc2nc3nc(C)cc(C)n3n2)c(C)c1	-3	2	4	3	1	/	/
C#CCOCCOCCOCCNc1nc(N2CCN(C(=O)CCCCCCCCCCNC(=O)[C@@H](CCC(=O)O)n3cc(CCCCCN)nn3)CC2)nc(N2CCN(C(=O)CCCCCCCCCCNC(=O)[C@H]([C@@H](C)CC)n3cc(CCCCCN)nn3)CC2)n1	19	61*	6	2	-1	37	12
COC(=O)C1=C(C)N(Cc2ccccc2)C(=NCc2ccc3c(c2)OCO3)N[C@H]1c1ccccc1	0	45*	1	-1	-6	19	22

Screens as filed in PubChem BioAssay.
